# Activity calls are given as the source filed them. The calls are words filed in the database; no cut-off is given here.
# Experiments:
# SH-SY5Y [1] = assay: Inhibition of H2O2-induced apoptosis in human SH-SY5Y cells assessed as late apoptotic cells at 6.25 uM preincubated for 24 hrs followed by H2O2 addition measured after 4 hrs by Annexin V-FITC/propidium iodide staining based flow cytometry (reference value: 26.5 %); assay type: functional; set-up: scale not given: the % may be the effect or the level left
# Outline: (§1)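 Cells were seeded at 3.5×10^4 cells/mL in 6-well plates at 37 °C, 5% CO2. Compound was added at three concentrations for 24 h, then H2O2 (4.8 mM stock solution) to model and drug wells for 4 h. Cells were collected, washed in cold PBS and resuspended in annexin-binding buffer. Staining was annexin V-FITC 10 min, then PI 5 min, in the dark, followed by flow cytometry with quadrant gating.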
# [2] = Inhibition of H2O2-induced apoptosis in human HBMEC2 cells assessed as early apoptotic cells at 1.56 uM preincubated for 24 hrs followed by H2O2 addition measured after 4 hrs by Annexin V-FITC/propidium iodide staining based flow cytometry (reference value: 8.1 %); assay type: functional, HBMEC-2; set-up: scale not given: the % may be the effect or the level left; outline: as §1
# SH-SY5Y [3] = assay: Inhibition of H2O2-induced apoptosis in human SH-SY5Y cells assessed as late apoptotic cells at 1.56 uM preincubated for 24 hrs followed by H2O2 addition measured after 4 hrs by Annexin V-FITC/propidium iodide staining based flow cytometry (reference value: 26.5 %); assay type: functional; set-up: scale not given: the % may be the effect or the level left; outline: as §1
# SH-SY5Y [4] = assay: Inhibition of H2O2-induced apoptosis in human SH-SY5Y cells assessed as normal cells at 6.25 uM preincubated for 24 hrs followed by H2O2 addition measured after 4 hrs by Annexin V-FITC/propidium iodide staining based flow cytometry (reference value: 67.2 %); assay type: functional; set-up: scale not given: the % may be the effect or the level left; outline: as §1
# SH-SY5Y [5] = assay: Inhibition of H2O2-induced apoptosis in human SH-SY5Y cells assessed as necrotic cells at 6.25 uM preincubated for 24 hrs followed by H2O2 addition measured after 4 hrs by Annexin V-FITC/propidium iodide staining based flow cytometry (reference value: 0.9 %); assay type: functional; set-up: scale not given: the % may be the effect or the level left; outline: as §1
# SH-SY5Y [6] = assay: Protection against H2O2-induced apoptosis in human SH-SY5Y cells assessed as reduction in cell shrinkage at 1.56 to 6.25 uM preincubated for 24 hrs followed by H2O2 addition measured after 4 hrs by Giemsa staining based inverted phase contrast microscopic analysis; assay type: functional
# Outline: (§2)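 Cells at 3.5×10^4 cells/mL in 24-well plates were pretreated 24 h with compound at three concentrations, then H2O2 (4.8 mM stock) for 4 h. After PBS washes, cells were fixed in 4% paraformaldehyde/70% cold ethanol for 10 min. Staining was 6% Giemsa or DAPI for 5 min in the dark. Random fields were photographed at 200× by microscope, alongside control and model groups.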
# [7] = Inhibition of H2O2-induced apoptosis in human HBMEC2 cells assessed as late apoptotic cells at 3.13 uM preincubated for 24 hrs followed by H2O2 addition measured after 4 hrs by Annexin V-FITC/propidium iodide staining based flow cytometry (reference value: 29.4 %); assay type: functional, HBMEC-2; set-up: scale not given: the % may be the effect or the level left; outline: as §1
# SH-SY5Y [8] = assay: Inhibition of H2O2-induced apoptosis in human SH-SY5Y cells assessed as early apoptotic cells at 1.56 uM preincubated for 24 hrs followed by H2O2 addition measured after 4 hrs by Annexin V-FITC/propidium iodide staining based flow cytometry (reference value: 5.4 %); assay type: functional; set-up: scale not given: the % may be the effect or the level left; outline: as §1
# SH-SY5Y [9] = assay: Inhibition of H2O2-induced apoptosis in human SH-SY5Y cells assessed as normal cells at 3.13 uM preincubated for 24 hrs followed by H2O2 addition measured after 4 hrs by Annexin V-FITC/propidium iodide staining based flow cytometry (reference value: 67.2 %); assay type: functional; set-up: scale not given: the % may be the effect or the level left; outline: as §1
# SH-SY5Y [10] = assay: Inhibition of H2O2-induced apoptosis in human SH-SY5Y cells preincubated for 24 hrs followed by H2O2 addition measured after 4 hrs by Annexin V-FITC/propidium iodide staining based flow cytometry; assay type: functional, cell-based; outline: as §1
# [11] = Neuroprotective activity against H2O2-induced cell damage in human HBMEC2 cells assessed as increase in cell viability preincubated for 24 hrs followed by H2O2 addition and measured after 4 hrs by MTT assay; assay type: functional, cell-based; conditions: HBMEC-2
# Outline: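 Cells at 3.5×10^4 cells/mL in 96-well plates were grown 24 h (37 °C, 5% CO2). Test agent was added at five concentrations for 24 h, then H2O2 (4.8 mM stock) to model and drug wells. After PBS washes, MTT (5 mg/mL) was added for 4 h, formazan was dissolved in DMSO and OD was read at 550 nm. Proliferation rate = (drug − injury OD)/(control − injury OD). EC50 came from a formula using maximum concentration and summed, maximal and minimal rates.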
# HBMEC-2 [12] = assay: Protection against H2O2-induced apoptosis in human HBMEC2 cells assessed as decrease in number of irregular cells preincubated for 24 hrs followed by H2O2 addition measured after 4 hrs by DAPI staining based inverted phase contrast microscopic analysis; assay type: functional, cell-based; outline: as §2
# Chorioallantoic membrane = assay: Induction of angiogenesis in chicken chorioallantoic membrane assessed as increase in vascular density at 1 mg/ml measured after 48 hrs by dissecting microscopic analysis; assay type: functional, cell membranes; conditions: Gallus gallus
# Outline: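 Fertile eggs were incubated 7 days at 37 °C and 60% humidity. A small window was opened at one end and the membrane was wetted with a drop of sterile saline. Test solution (0.5, 1 or 2 mg/mL) was applied to the allantoic membrane, with PBS for controls. After 48 h the membrane was separated from the shell, then viewed and photographed under a dissecting microscope.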
# [13] = Inhibition of H2O2-induced apoptosis in human HBMEC2 cells assessed as early apoptotic cells at 3.13 uM preincubated for 24 hrs followed by H2O2 addition measured after 4 hrs by Annexin V-FITC/propidium iodide staining based flow cytometry (reference value: 8.1 %); assay type: functional, HBMEC-2; set-up: scale not given: the % may be the effect or the level left; outline: as §1
# SH-SY5Y [14] = assay: Inhibition of H2O2-induced apoptosis in human SH-SY5Y cells assessed as early apoptotic cells at 6.25 uM preincubated for 24 hrs followed by H2O2 addition measured after 4 hrs by Annexin V-FITC/propidium iodide staining based flow cytometry (reference value: 5.4 %); assay type: functional; set-up: scale not given: the % may be the effect or the level left; outline: as §1
# [15] = Inhibition of H2O2-induced apoptosis in human HBMEC2 cells assessed as necrotic cells at 6.25 uM preincubated for 24 hrs followed by H2O2 addition measured after 4 hrs by Annexin V-FITC/propidium iodide staining based flow cytometry (reference value: 0.4 %); assay type: functional, HBMEC-2; set-up: scale not given: the % may be the effect or the level left; outline: as §1
# SH-SY5Y [16] = assay: Inhibition of H2O2-induced apoptosis in human SH-SY5Y cells assessed as late apoptotic cells at 3.13 uM preincubated for 24 hrs followed by H2O2 addition measured after 4 hrs by Annexin V-FITC/propidium iodide staining based flow cytometry (reference value: 26.5 %); assay type: functional; set-up: scale not given: the % may be the effect or the level left; outline: as §1
# HBMEC-2 [17] = assay: Protection against H2O2-induced mitochondrial dysfunction in human HBMEC2 cells assessed as recovery of mitochondrial membrane potential at 1.56 to 6.25 uM preincubated for 24 hrs followed by H202 addition measured after 4 hrs by Rh123 staining based inverted light microscopic analysis; assay type: functional, cell-based
# Outline: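 Cells in 96-well plates (3.5×10^4 cells/mL) were grown 24 h. They were pretreated 24 h with compound at three concentrations, then exposed to H2O2 (4.8 mM stock) for 4 h. Medium was removed and Rh123 added for 30 min at 37 °C. Cells were washed twice in cold PBS and examined immediately under an inverted microscope for green fluorescence.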
# SH-SY5Y [18] = assay: Protection against H2O2-induced apoptosis in human SH-SY5Y cells assessed as decrease in number of irregular cells preincubated for 24 hrs followed by H2O2 addition measured after 4 hrs by DAPI staining based inverted phase contrast microscopic analysis; assay type: functional, cell-based; outline: as §2
# [19] = Inhibition of H2O2-induced apoptosis in human HBMEC2 cells assessed as late apoptotic cells at 1.56 uM preincubated for 24 hrs followed by H2O2 addition measured after 4 hrs by Annexin V-FITC/propidium iodide staining based flow cytometry (reference value: 29.4 %); assay type: functional, HBMEC-2; set-up: scale not given: the % may be the effect or the level left; outline: as §1
structure (smiles),measurement,setting,value
COc1cc(CNC(=O)/C=C/c2cc(OC)c(OC)cc2OC)ccc1O,Activity,SH-SY5Y [1],14%
same,Activity,[2],9.1%
same,Activity,SH-SY5Y [3],23.9%
same,Activity,SH-SY5Y [4],82.3%
same,Activity,SH-SY5Y [5],1.1%
same,Activity,SH-SY5Y [6],Active
same,Activity,[7],10.5%
same,Activity,SH-SY5Y [8],4.3%
same,Activity,SH-SY5Y [9],74.7%
same,inhibition,SH-SY5Y [10],Dose-dependent effect
same,EC50,[11],3.26 µM
same,Activity,HBMEC-2 [12],Dose-dependent effect
same,Activity,Chorioallantoic membrane,Active
same,Activity,[13],8.9%
same,Activity,SH-SY5Y [14],2.6%
same,Activity,[15],0.1%
same,Activity,SH-SY5Y [16],21%
same,Activity,HBMEC-2 [17],Active
same,Activity,SH-SY5Y [18],Dose-dependent effect
same,Activity,[19],19.3%

# Reference: ChEMBL document CHEMBL4406851, “Design, synthesis and biological evaluation of cinnamic acid derivatives with synergetic neuroprotection and angiogenesis effect” (Eur J Med Chem, 2019)
